Results of several laboratories.
Target: Receptor-interacting serine/threonine-protein kinase 2 (RIPK2, Homo sapiens, UniProt O43353)

`CN(C)C(=O)Cn1cc(-c2nc(C3(c4ccc(-c5cnc(N)nc5)cc4)CC3)no2)cn1` gave a remaining binding of 100% (cell-free assay, competition with immobilised ligand; 1 µM).
The remaining binding of `Cc1cnn2ncc(-c3ccnc(N(C)C)n3)c2c1` is reported as 100% (binding; 1 µM).
For `C[C@@H](c1ccc(-n2cnc3c(N)ncnc32)cc1)N1CCc2nn(C)c(Cc3ccccc3)c2C1=O`, the remaining binding was 100% (binding, competition with immobilised ligand; 0.1 µM).
`Nc1cnc(N2CCc3cc(S(=O)(=O)Nc4c(F)cc(Cl)cc4F)cc(N4CCCC4=O)c32)nc1` has a remaining binding of 53% (cell-free assay, competition with immobilised ligand; 1 µM).
The remaining binding of `O=C(NCCCN1CCOCC1)c1ccc(Nc2ncc(Cl)c(-c3ccc(Cl)s3)n2)cc1` is reported as 100% (binding, competition with immobilised ligand; 1 µM).
The remaining binding of `O=C(NC[C@@H]1[C@H]2CN(C(=O)OCc3cc(C(F)(F)F)cc(C(F)(F)F)c3)C[C@@H]12)c1ccc2[nH]nnc2c1` is reported as 64% (cell-free assay, competition with immobilised ligand; 1 µM).
With `N[C@@H]1CCN(c2nccc(-c3cnn4ncccc34)n2)C1` the remaining binding was 95% (binding; 1 µM).
`C[C@@H]1CN(c2cc(-c3nn(C)c4ccc(OC5(C)CC5)cc34)ncn2)C[C@H](C)O1` has a remaining binding of 100% (cell-free assay, competition with immobilised ligand; 1 µM).
`c1cncc(-c2cccc(Nc3nccc(NC4CCCCC4)n3)c2)c1` gave a remaining binding of 39% (binding, competition with immobilised ligand; 10 µM).
`Cc1c[nH]c2nccc(Oc3c(F)cc(Nc4cc(Cl)nc(N)n4)cc3F)c12` has a remaining binding of 92% (cell-free assay, competition with immobilised ligand; 0.1 µM).
The remaining binding of `CN(C)c1nccc(-c2cnn3ncccc23)n1` is reported as 100% (binding; 1 µM).
`O=C(NCC1CCOCC1)c1n[nH]cc1NC(=O)c1c(F)cccc1F` has a remaining binding of 100% (binding, competition with immobilised ligand; 1 µM).
With `COc1cnc(Nc2cccc(S(N)(=O)=O)c2)nc1N1CCN(c2ccccc2)C(=O)C1` the remaining binding was 100% (binding, competition with immobilised ligand; 1 µM).
With `CN(c1nccc(-c2cnn3ncccc23)n1)C1CC1` the remaining binding was 87% (binding; 1 µM).
With `Cc1cnc(Nc2ccc(C(=O)N3CCC(N4CCCC4)CC3)cc2)nc1-c1cc2ccccc2s1` the remaining binding was 81% (binding, competition with immobilised ligand; 1 µM).
With `CN(C)c1nccc(-c2cnc3ncccn23)n1` the remaining binding was 98% (binding; 1 µM).
The remaining binding of `O=C(c1ccc(Nc2ncc(Cl)c(-c3ccc(Cl)s3)n2)cc1)N1CCC(N2CCCC2)CC1` is reported as 89% (binding, competition with immobilised ligand; 1 µM).
`c1ccc(N2CCN(Cc3nc4ccccc4[nH]3)CC2)nc1` gave a remaining binding of 100% (binding, competition with immobilised ligand; 1 µM).
`C[C@@H]1CCN(c2nccc(-c3cnn4ncccc34)n2)C1` has a remaining binding of 91% (binding; 1 µM).
`CNC(=O)[C@@H]1CC[C@@H](n2c(-c3ccc4cnccc4c3)nc3ccc(C(=O)NCc4cccc(C(N)=O)c4)cc32)C1` has a remaining binding of 100% (binding, competition with immobilised ligand; 1 µM).
With `CN(C)c1ncc(F)c(-c2cnn3ncccc23)n1` the remaining binding was 100% (binding; 1 µM).
The remaining binding of `CN(C(=O)c1ccccc1)c1cc(N(C)c2ccc3c(c2)CCc2ccc(C(=O)NCCN4CCOCC4)cc2C3=O)ccc1F` is reported as 56% (cell-free assay, competition with immobilised ligand; 1 µM).
